{"data": "Measured values gathered from unrelated publications", "cell line": "A549", "read-out": "cell growth or viability", "note": "Compare with care: the assays were run in different laboratories."}
{"Structure (SMILES)": "C[C@H](CCC(=O)O)[C@H]1CC[C@H]2[C@@H]3CC[C@@H]4C[C@H](O)CC[C@]4(C)[C@H]3CC[C@]12C", "technique": "MTT", "time": "72 h", "IC50 [µM]": 70}
{"Structure (SMILES)": "COc1cc2ncnc(Nc3ccc4c(c3)/C(=C/c3cccc(Cl)c3)C(=O)N4C)c2cc1OC", "technique": "MTT", "IC50 [µM]": 9.19}
{"Structure (SMILES)": "Cc1ncc(CN2CCc3ccccc3C2)c2cc(C(=O)c3ccc4c(c3)OCCO4)oc12", "technique": "MTT", "time": "72 h", "IC50 [µM]": 28.2}
{"Structure (SMILES)": "O=C(O)c1ccc2c(c1)nc(Nc1cccc(Cl)c1)c1ccncc12", "technique": "resazurin", "time": "48 h", "IC50 [µM]": 11.5}
{"Structure (SMILES)": "C=CC(=O)N1CCN(c2nc(=O)n(-c3c(C)ccnc3C(C)C)c3nc(-c4c(O)cccc4F)c(F)cc23)[C@@H](C)C1", "technique": "ATP luminescence", "IC50 [µM]": "> 10"}
{"Structure (SMILES)": "COc1cccc2c1C(=O)c1c(O)c3c(c(O)c1C2=O)C[C@@](O)(C(=O)CO)C[C@@H]3O[C@H]1C[C@H](N)[C@H](O)[C@H](C)O1", "technique": "MTT", "time": "72 h", "IC50 [µM]": 2.7}
{"Structure (SMILES)": "Cc1ccc2c(-c3cc4c(CNCc5cccnc5)cnc(C)c4o3)cc(=O)oc2c1C", "technique": "MTT", "time": "72 h", "IC50 [µM]": 36.4}
{"Structure (SMILES)": "Cc1nc(Nc2ccc3c(c2)/C(=C/c2ccccc2C)C(=O)N3)c2ccccc2n1", "technique": "MTT", "IC50 [µM]": 18.2}
{"Structure (SMILES)": "CN(C)C/C=C/C(=O)Nc1cc2c(Nc3ccc(F)c(Cl)c3)ncnc2cc1O[C@H]1CCOC1", "technique": "MTT", "time": "72 h", "IC50 [µM]": 48.5}
{"Structure (SMILES)": "C=C(F)C(=O)N1CCN(c2nc(OC[C@@H]3CCCN3C)nc3c2CCN(c2cccc4cccc(Cl)c24)C3)C[C@@H]1CC#N", "technique": "ATP luminescence", "IC50 [µM]": 2.17}
{"Structure (SMILES)": "Cc1nc(Nc2ccc3c(c2)C(C)(C)C(=O)N3)c2ccccc2n1", "technique": "MTT", "IC50 [µM]": 3.21}
{"Structure (SMILES)": "O=C(C=Cc1ccccc1)Nc1cc(-c2ccnc(N3CCC(O)CC3)c2)ccn1", "technique": "MTT", "time": "72 h", "IC50 [µM]": 0.085}
{"Structure (SMILES)": "Cc1ncc(CN2CCN(Cc3ccccn3)CC2)c2cc(C(=O)c3ccc4c(c3)OCCO4)oc12", "technique": "MTT", "time": "72 h", "IC50 [µM]": 57.2}
{"Structure (SMILES)": "Cc1nc(Nc2ccc3c(c2)/C(=C/c2ccccc2Cl)C(=O)N3)c2ccccc2n1", "technique": "MTT", "IC50 [µM]": 5.67}
